Assays:
[1] = tested on: HEL; assay: (§1) Cytotoxicity against HEL cells infected with Cytomegalovirus assessed as alteration in cell morphology by microscopic method; format: cell-based; settings: human, hel
Method in brief: (§2)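 In the HEL cultures used for the antiviral assays, cell morphology was examined microscopically across varying compound concentrations. MCC is the minimum concentration causing a microscopically detectable alteration of cell morphology.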

[2] = tested on: Human alphaherpesvirus 3; assay: Antiviral activity against thymidine kinase deficient Varicella-Zoster virus 07-1 infected in HEL cells assessed as reduction in virus plaque formation; format: functional, cell-based
Method in brief: (§3)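 Confluent HEL fibroblast cultures were infected with VZV at an input of 100 PFU and incubated with varying compound concentrations. Plaques were counted once plaque formation was complete in untreated infected controls.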

[3] = tested on: Cytomegalovirus; assay: Antiviral activity against Cytomegalovirus AD169 infected in HEL cells assessed as reduction in virus plaque formation; format: functional, cell-based
Method in brief: (§4)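 Confluent HEL fibroblast cultures infected with 100 PFU of HCMV and kept with varying compound concentrations. Plaques scored once plaque formation was complete in untreated infected controls.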

[4] = tested on: Cytomegalovirus; assay: Antiviral activity against Cytomegalovirus Davis infected in HEL cells assessed as reduction in virus plaque formation; format: functional, cell-based; method in brief: as §4
[5] = tested on: HEL; assay: Cytotoxicity against HEL cells infected with Cytomegalovirus assessed as growth inhibition; format: cell-based; settings: human
[6] = tested on: L1210; assay: Anti-proliferative activity against mouse L1210 cells measured after 48 hrs by coulter counter method; format: ADME, cell-based
Method in brief: (§5)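 Cells at 300,000–500,000 cells/mL, combined 1:1 by volume with compound dilutions, incubated at 37 °C: L1210 for two days, CEM for three days, HeLa for four days. Cells counted by Coulter counter.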

[7] = tested on: CCRF-CEM; assay: Anti-proliferative activity against human CEM cells measured after 72 hrs by coulter counter method; format: ADME, cell-based; method in brief: as §5
[8] = tested on: HeLa; assay: Anti-proliferative activity against human HeLa cells measured after 4 days by coulter counter method; format: ADME, cell-based; method in brief: as §5
[9] = tested on: HMEC-1; assay: Anti-proliferative activity against HMEC1 cells by coulter counter method; format: ADME, cell-based, Homo sapiens
Method in brief: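 HMEC-1 cells at 300,000–500,000 cells/mL, mixed 1:1 by volume with serial dilutions of test compound, incubated at 37 °C. Cell number counted by Coulter counter.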

[10] = as §1; format: cell-based; settings: human, HEL cells infected with Cytomegalovirus; method in brief: as §2
[11] = tested on: Human alphaherpesvirus 3; assay: Antiviral activity against thymidine kinase expressing Varicella-Zoster virus OKA infected in HEL cells assessed as reduction in virus plaque formation; format: functional, cell-based, strain Oka vaccine; method in brief: as §3
[12] = (§6) Cytotoxicity against HEL cells infected with Varicella-Zoster virus assessed as alteration in cell morphology by microscopic method; format: cell-based; settings: human, HEL cells infected with Varicella-Zoster virus; method in brief: as §2
[13] = tested on: HeLa; assay: Anti-proliferative activity against human HeLa cells measured after 72 hrs by coulter counter method; format: ADME, cell-based
[14] = tested on: HEL; assay: as §6; format: cell-based; settings: human, hel; method in brief: as §2
[15] = tested on: HEL; assay: (§7) Cytotoxicity against HEL cells infected with Varicella-Zoster virus assessed as growth inhibition; format: cell-based; settings: human, hel
[16] = tested on: Human alphaherpesvirus 3; assay: Potency index, ratio of acyclovir EC50 to compound EC50 for thymidine kinase deficient Varicella-Zoster virus 07-1 infected in HEL cells assessed as reduction in virus plaque formation; format: functional
[17] = tested on: Human alphaherpesvirus 2; assay: Antiviral activity against Herpes simplex virus 2 G infected in HEL cells assessed as reduction in virus-induced cytopathogenicity; format: functional, cell-based; settings: Human alphaherpesvirus 2, strain G
[18] = Cytotoxicity against virus infected HEL cells assessed as alteration in cell morphology by microscopic method; format: cell-based; settings: human; method in brief: as §2
[19] = as §7; format: cell-based; settings: human, HEL cells infected with Varicella-Zoster virus
[20] = Human alphaherpesvirus 3, strain Oka vaccine, HEL
[21] = Human alphaherpesvirus 3, 07-1, HEL
[22] = Human betaherpesvirus 5, AD169, HEL
[23] = Human betaherpesvirus 5, Davis, HEL

SMILES	MCC [1] [µM]	EC50 [3] [µM]	EC50 [4] [µM]	CC50 [5] [µM]	IC50 ([8]; hela) [µM]	MCC [10] [µM]	EC50 [11, 20] [µM]	EC50 [2, 21] [µM]	MCC [12] [µM]	EC50 [3, 22] [µM]	EC50 [4, 23] [µM]	IC50 ([6]; Mus musculus, L1210, 48 h) [µM]	IC50 ([7]; Homo sapiens, CCRF-CEM, 72 h) [µM]	IC50 ([9]; Homo sapiens, HMEC-1) [µM]	further results
CCOP(=O)(OCC)C1CC(Cn2c(=O)n(Cc3cccc(F)c3)c(=O)c3ccccc32)ON1Cc1ccccc1 (mixture of isomers; trans)	100	9.9	8.94	20.8	63										EC50 [2]: 20 µM; IC50 ([6]; l1210): 17 µM; IC50 ([7]; ccrf-cem): 17 µM; IC50 ([9]; hmec-1): 28 µM
CCOP(=O)(OCC)[C@H]1C[C@@H](Cn2ccc(=O)n(C(=O)c3ccccc3)c2=O)ON1C						100	65.7	88.4	> 100	> 100	> 100	> 200	> 200		IC50 [13]: > 200 µM
CCOP(=O)(OCC)C1CC(Cn2c(=O)n(Cc3ccc(F)cc3)c(=O)c3ccccc32)ON1Cc1ccccc1 (mixture of isomers; cis)	20		> 4				> 4	> 4		> 4		19	17	27	MCC [14]: 20 µM; IC50 ([8]; Homo sapiens, HeLa, 96 h): 17 µM
CCOP(=O)(OCC)[C@H]1C[C@@H](Cn2c(=O)n(C(=O)c3ccccc3)c(=O)c3ccccc32)ON1C						100	7.7	10.9	> 100	> 100	> 100	> 200	74		IC50 [13]: > 200 µM
CCOP(=O)(OCC)C1CC(Cn2c(=O)n(Cc3ccccc3F)c(=O)c3ccccc32)ON1Cc1ccccc1 (stereo not given)				11.8		100	4.7	5.1	100	8.94	≥ 6.5	17	20	23	CC50 [15]: 11.8 µM; IC50 ([8]; Homo sapiens, HeLa, 96 h): 17 µM; Ratio EC50 [16]: 10 - 14
Nc1nc(O)c2ncn(COC(CO)CO)c2n1 [GANCICLOVIR]				> 350		> 350				14.9	6.5				EC50 [17]: 0.055 µM; MCC [18]: > 100 µM
CCOP(=O)(OCC)C1CC(Cn2c(=O)n(Cc3ccccc3)c(=O)c3ccccc32)ON1Cc1ccccc1 (mixture of isomers; cis)		≥ 3	6.5	9	33	100		13.2	100			18	10	28	EC50 [11]: 7.3 µM; CC50 [19]: 9 µM
CCOP(=O)(OCC)C1CC(Cn2c(=O)n(Cc3ccc(F)cc3)c(=O)c3ccccc32)ON1Cc1ccccc1 (mixture of isomers; trans)	100	≥ 6.5	8.94	6.6	18										EC50 [11]: 3 µM; EC50 [2]: 3.6 µM; MCC [14]: 100 µM; CC50 [15]: 6.6 µM; IC50 ([7]; ccrf-cem): 13 µM; IC50 ([9]; hmec-1): 26 µM; Ratio EC50 [16]: 10 - 14
